Laboratory results as given in ChEMBL document CHEMBL4354848, “Molecular Design and Synthesis of Ivermectin Hybrids Targeting Hepatic and Erythrocytic Stages of Plasmodium Parasites” (J Med Chem, 2020).
Active and inactive are the calls of the source. No cut-off for these calls is given here.

How the values were obtained:
Plasmodium berghei [1] = experiment: Antiplasmodial activity against luciferase expressing Plasmodium berghei sporozoites infected in human HuH7 cells assessed as reduction in parasite load at 1 to 10 uM preincubated for 1 hr followed by parasite infection and measured after 46 hrs by bioluminescence assay; assay type: functional, organism-based
In short: (§1)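 Huh7 hepatoma cells seeded at 1x10^4/well, left overnight at 37 °C, 5% CO2. Serial dilutions from 10 mM DMSO stocks in medium with gentamicin and amphotericin B added 1 h before 1x10^4 firefly luciferase-expressing P. berghei sporozoites from An. stephensi salivary glands. Spin 1800 xg for 5 min, then culture. Parasite load read by bioluminescence. DMSO and atovaquone as controls. IC50 from nonlinear regression of normalized curves.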

Plasmodium berghei [2] = experiment: Antiplasmodial activity against luciferase expressing Plasmodium berghei sporozoites infected in human HuH7 cells assessed as reduction in parasite load preincubated for 1 hr followed by parasite infection and measured after 46 hrs by bioluminescence assay; assay type: functional, organism-based; in short: as §1
Plasmodium falciparum [3] = experiment: Potency index, ratio of ivermectin IC50 to test compound IC50 for antiplasmodial activity against chloroquine-sensitive ring-stage synchronized cultures of Plasmodium falciparum NF54; assay type: functional
Plasmodium falciparum [4] = experiment: Antiplasmodial activity against chloroquine-sensitive ring-stage synchronized cultures of Plasmodium falciparum NF54 incubated for 48 hrs by SYBR green I dye based flow cytometry; assay type: functional, organism-based
In short: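 Ring-stage synchronized PfNF54 cultures (2.5% hematocrit, ~1% parasitemia) exposed to compounds or DMSO vehicle for 48 h at 37 °C under 5% CO2/5% O2. Stocks in DMSO diluted in RPMI 1640-based medium with Albumax, HEPES, hypoxanthine. ~800 000 cells stained with SYBR green I for 20 min in the dark; ~100,000 events counted by flow cytometry. Triplicates, at least three experiments.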

Huh-7 = experiment: Cytotoxicity against human HuH7 cells infected with luciferase expressing Plasmodium berghei sporozoites assessed as reduction in cell viability preincubated for 1 hr followed by parasite infection and measured after 48 hrs by alamar blue assay; assay type: cell-based; conditions: huh-7, 46 h, in the assay text read “46 hrs” for “48 hrs”
In short: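 Huh7 cells were pre-treated for 1 h with serial dilutions from 10 mM DMSO stocks, then infected with luciferase-expressing P. berghei sporozoites and spun at 1800 xg for 5 min. Cultures were kept at 37 °C, 5% CO2. Viability was read by Alamar Blue added at 46 h post infection, following the manufacturer's instructions.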

Anopheles stephensi = experiment: Insecticidal activity against compound treated Balb/c mouse blood fed Anopheles stephensi assessed as effect on mosquito survival at 1 mg/kg, po administered via gavage 24 hrs prior to blood feed for 20 mins under dark condition and measured daily up to 14 days post blood feed; assay type: functional, organism-based
In short: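 Balb/c mice (6-8 weeks) received a single oral dose of 1 mg/kg as a suspension in sunflower oil. Controls got DMSO in sunflower oil. At 24 h, ~30 mosquitoes per mouse fed for ~20 min in the dark. Blood ingestion was confirmed visually, and survival was scored daily up to 14 days.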

Plasmodium berghei [5] = experiment: Potency index, ratio of ivermectin IC50 to test compound IC50 for antiplasmodial activity against luciferase expressing Plasmodium berghei sporozoites infected in human HuH7 cells; assay type: functional
[6] = Plasmodium falciparum, NF54, 48 h, read-out: IC50

Molecule | Activity (Plasmodium berghei [1]) | IC50 (Plasmodium berghei [2]; Plasmodium berghei, Huh-7) [nM] | Ratio IC50 (Plasmodium falciparum [3]) | IC50 (Plasmodium falciparum [4]; [6]) [nM] | Activity (Huh-7) | Activity (Anopheles stephensi) | IC50 (Plasmodium berghei [2]) [nM] | IC50 (Plasmodium falciparum [4]; read-out: IC50) [nM] | IC50 (Plasmodium falciparum [4]) | Ratio IC50 (Plasmodium berghei [5])
CCOC(=O)c1c(C)nc(OCc2cn(CC(=O)O[C@@H]3/C(C)=C/C[C@@H]4C[C@@H](C[C@]5(CC[C@H](C)[C@@H]([C@@H](C)CC)O5)O4)OC(=O)[C@@H]4C=C(C)[C@@H](O)[C@H]5OC/C(=C\C=C\[C@@H]3C)[C@]54O)nn2)nc1-c1ccccc1 | Active | 990 | 11 | 110 | Non-Toxic | – | – | – | – | –
CC[C@H](C)[C@H]1O[C@]2(CC[C@@H]1C)C[C@@H]1C[C@@H](C/C=C(\C)[C@@H](OC(=O)Cn3cc(COc4nc(C)c(C(=O)OC(C)C)c(-c5cccc([N+](=O)[O-])c5)n4)nn3)[C@@H](C)/C=C/C=C3\CO[C@@H]4[C@H](O[Si](C)(C)C(C)(C)C)C(C)=C[C@@H](C(=O)O1)[C@]34O)O2 | inactive | – | – | – | Non-Toxic | – | – | – | – | –
IVERMECTIN [listing 1 of 2 here] | – | – | – | – | – | Active | – | – | – | –
CC[C@H](C)[C@H]1O[C@]2(CC[C@@H]1C)C[C@@H]1C[C@@H](C/C=C(\C)[C@@H](OC(=O)Cn3cc(COc4nc(C)c(C(=O)OC(C)C)c(-c5cccc([N+](=O)[O-])c5)n4)nn3)[C@@H](C)/C=C/C=C3\CO[C@@H]4[C@H](O)C(C)=C[C@@H](C(=O)O1)[C@]34O)O2 | Active | 911 | 3 | 161 | Non-Toxic | – | – | – | – | –
IVERMECTIN [listing 2 of 2 here] | – | – | – | – | – | – | 1640 | 520 | – | –
CC[C@H](C)[C@H]1O[C@]2(CC[C@@H]1C)C[C@@H]1C[C@@H](C/C=C(\C)[C@@H](O)[C@@H](C)/C=C/C=C3\CO[C@@H]4[C@H](O)C(C)=C[C@@H](C(=O)O1)[C@]34O)O2 [IVM AGLYCONE] | Active | 4560 | – | – | Non-Toxic | inactive | – | – | Not Active | –
O=C1C(O)=C([C@H]2CC[C@H](c3ccc(Cl)cc3)CC2)C(=O)c2ccccc21 [ATOVAQUONE] | – | 0.7 | – | – | – | – | – | – | – | –
CCOC(=O)c1c(C)nc(OCc2cn(CC(=O)O[C@@H]3/C(C)=C/C[C@@H]4C[C@@H](C[C@]5(CC[C@H](C)[C@@H]([C@@H](C)CC)O5)O4)OC(=O)[C@@H]4C=C(C)[C@@H](O)[C@H]5OC/C(=C\C=C\[C@@H]3C)[C@]54O)nn2)nc1-c1cc(OC)c(OC)cc1[N+](=O)[O-] | Active | 503 | 5 | 50.2 | Non-Toxic | inactive | – | – | – | 3
